ChEMBL document CHEMBL5247578, “Effective synthesis of benzimidazoles-imidazo[1,2-a]pyrazine conjugates: A comparative study of mono-and bis-benzimidazoles for antitumor activity” (Eur J Med Chem, 2019)

Experiments:
Type in all cases: functional
TK-10 = assay: Antiproliferative activity against human TK-10 cells assessed as cell growth at 0.00001 M incubated for 48 hrs by SRB assay relative to control; conditions: read-out: Activity
U-251 [1] = assay: Antiproliferative activity against human U-251 cells assessed as cell growth at 0.000001 M incubated for 48 hrs by SRB assay relative to control; conditions: read-out: Activity
SR = assay: Antiproliferative activity against human SR cells assessed as cell growth at 0.00000001 M incubated for 48 hrs by SRB assay relative to control; conditions: dose 10 nM, read-out: Activity
MDA-MB-435 = assay: Antiproliferative activity against human MDA-MB-435 cells assessed as cell growth at 0.000001 M incubated for 48 hrs by SRB assay relative to control; conditions: read-out: Activity
NCI-H460 = assay: Growth inhibition against human NCI-H460 cells incubated for 48 hrs by sulforhodamine B assay
OVCAR-3 = assay: Antiproliferative activity against human OVCAR-3 cells assessed as cell growth at 0.0001 M incubated for 48 hrs by SRB assay relative to control; conditions: read-out: Activity
A549 = assay: Antiproliferative activity against human A549 cells assessed as cell growth at 0.000001 M incubated for 48 hrs by SRB assay relative to control; conditions: read-out: Activity
Summary of the method: (§1)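 NCI-60 five-dose screen over 10^-4–10^-8 M (10-fold dilutions). Cells grown in RPMI 1640 with 5% FBS and 2 mM L-glutamine, seeded at 5,000–40,000 cells/well and preincubated 24 h. Drug from DMSO stock, 48 h at 37 °C, 5% CO2. Adherent cells TCA-fixed and stained with 0.4% SRB; A515 read. Percent growth = (Ti−Tz)/(C−Tz)×100, or (Ti−Tz)/Tz×100 when Ti<Tz.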

M14 = assay: Antiproliferative activity against human M14 cells assessed as cell growth at 0.0000001 M incubated for 48 hrs by SRB assay relative to control; conditions: dose 100 nM, read-out: Activity
BT-549 = assay: Antiproliferative activity against human BT-549 cells assessed as cell growth at 0.000001 M incubated for 48 hrs by SRB assay relative to control; conditions: read-out: Activity; summary of the method: as §1
SK-OV-3 = assay: Growth inhibition against human SK-OV-3 cells incubated for 48 hrs by sulforhodamine B assay
NCI-H522 = assay: Growth inhibition against human NCI-H522 cells assessed as total growth inhibitory concentration incubated for 48 hrs by sulforhodamine B assay
MDA-MB-468 = assay: Antiproliferative activity against human MDA-MB-468 cells assessed as cell growth inhibition by measuring lethal concentration incubated for 48 hrs by sulforhodamine B assay; conditions: read-out: LC50 (the source's name)
Hs-578T = assay: Growth inhibition against human Hs-578T cells incubated for 48 hrs by sulforhodamine B assay
A498 = assay: Antiproliferative activity against human A498 cells assessed as cell growth at 0.00000001 M incubated for 48 hrs by SRB assay relative to control; conditions: dose 10 nM, read-out: Activity; summary of the method: as §1
RPMI-8226 [2] = assay: Antiproliferative activity against human RPMI-8226 cells assessed as cell growth inhibition by measuring lethal concentration incubated for 48 hrs by sulforhodamine B assay; conditions: read-out: LC50 (the source's name)
SF-539 = assay: Antiproliferative activity against human SF-539 cells assessed as cell growth at 0.00000001 M incubated for 48 hrs by SRB assay relative to control; conditions: dose 10 nM, read-out: Activity
SNB-19 = assay: Growth inhibition against human SNB-19 cells incubated for 48 hrs by sulforhodamine B assay
SNB-75 = assay: Antiproliferative activity against human SNB-75 cells assessed as cell growth at 0.0001 M incubated for 48 hrs by SRB assay relative to control; conditions: read-out: Activity
U-251 [3] = assay: Antiproliferative activity against human U-251 cells assessed as cell growth at 0.0000001 M incubated for 48 hrs by SRB assay relative to control; conditions: dose 100 nM, read-out: Activity
CAKI-1 = assay: Antiproliferative activity against human CAKI-1 cells assessed as cell growth at 0.000001 M incubated for 48 hrs by SRB assay relative to control; conditions: read-out: Activity; summary of the method: as §1
OVCAR-8 = assay: Antiproliferative activity against human OVCAR-8 cells assessed as cell growth at 0.0001 M incubated for 48 hrs by SRB assay relative to control; conditions: read-out: Activity
RPMI-8226 [4] = assay: Antiproliferative activity against human RPMI-8226 cells assessed as cell growth at 0.0000001 M incubated for 48 hrs by SRB assay relative to control; conditions: dose 100 nM, read-out: Activity
HCC 2998 = assay: Antiproliferative activity against human HCC 2998 cells assessed as cell growth at 0.00001 M incubated for 48 hrs by SRB assay relative to control; conditions: read-out: Activity
Summary of the method: (§2)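 NCI-60 five-dose screen (10^-4 to 10^-8 M). Cells grown in RPMI 1640 with 5% FBS and 2 mM L-glutamine, plated at 5,000-40,000 cells/well and preincubated 24 h. Drug given from DMSO stock, then 48 h at 37 °C, 5% CO2. For adherent lines, cells fixed with cold TCA, SRB-stained and read at 515 nm. Percent growth taken against time-zero and untreated control.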

UO-31 = assay: Antiproliferative activity against human UO-31 cells assessed as cell growth at 0.00001 M incubated for 48 hrs by SRB assay relative to control; conditions: read-out: Activity
HOP-92 [5] = assay: Antiproliferative activity against human HOP-92 cells assessed as cell growth at 0.000001 M incubated for 48 hrs by SRB assay relative to control; conditions: read-out: Activity; summary of the method: as §2
SK-MEL-2 [6] = assay: Antiproliferative activity against human SK-MEL-2 cells assessed as cell growth at 0.000001 M incubated for 48 hrs by SRB assay relative to control; conditions: read-out: Activity
SF-295 = assay: Antiproliferative activity against human SF-295 cells assessed as cell growth at 0.000001 M incubated for 48 hrs by SRB assay relative to control; conditions: read-out: Activity
SW-620 = assay: Antiproliferative activity against human SW620 cells assessed as cell growth at 0.0000001 M incubated for 48 hrs by SRB assay relative to control; conditions: dose 100 nM, read-out: Activity
OVCAR-4 = assay: Growth inhibition against human OVCAR-4 cells assessed as total growth inhibitory concentration incubated for 48 hrs by sulforhodamine B assay
SK-MEL-28 = assay: Antiproliferative activity against human SK-MEL-28 cells assessed as cell growth at 0.0001 M incubated for 48 hrs by SRB assay relative to control; conditions: read-out: Activity
NCI-H226 = assay: Antiproliferative activity against human NCI-H226 cells assessed as cell growth at 0.000001 M incubated for 48 hrs by SRB assay relative to control; conditions: read-out: Activity
SK-MEL-2 [7] = assay: Antiproliferative activity against human SK-MEL-2 cells assessed as cell growth at 0.0000001 M incubated for 48 hrs by SRB assay relative to control; conditions: dose 100 nM, read-out: Activity
SF-268 = assay: Antiproliferative activity against human SF-268 cells assessed as cell growth inhibition by measuring lethal concentration incubated for 48 hrs by sulforhodamine B assay; conditions: read-out: LC50 (the source's name)
SK-MEL-5 = assay: Antiproliferative activity against human SK-MEL-5 cells assessed as cell growth at 0.00001 M incubated for 48 hrs by SRB assay relative to control; conditions: read-out: Activity
HOP-92 [8] = assay: Antiproliferative activity against human HOP-92 cells assessed as cell growth at 0.0001 M incubated for 48 hrs by SRB assay relative to control; conditions: read-out: Activity; summary of the method: as §2

Structure (SMILES) | growth at 10 µM (TK-10) | growth at 1 µM (U-251 [1]) | growth at 0.01 µM (SR) | growth at 1 µM (MDA-MB-435) | GI50 (NCI-H460) | growth at 100 µM (OVCAR-3) | growth at 1 µM (A549) | growth at 0.1 µM (M14) | growth at 1 µM (BT-549) | GI50 (SK-OV-3) | TGI (NCI-H522) | CC50 (MDA-MB-468) | GI50 (Hs-578T) | growth at 0.01 µM (A498) | CC50 (RPMI-8226 [2]) | growth at 0.01 µM (SF-539) | GI50 (SNB-19) | growth at 100 µM (SNB-75) | growth at 0.1 µM (U-251 [3]) | growth at 1 µM (CAKI-1) | further results
COc1ccc(-c2cn3ccnc3c(-c3ccc4ncn(C5CCCCC5)c4c3)n2)cc1 | 13% | 69% | 102% | 7% | 0.622 µM | 17% | 63% | 95% | 26% | 0.508 µM | 6.15 µM | > 100 µM | 1.16 µM | 100% | > 100 µM | 87% | 0.836 µM | 11% | 104% | 44% | growth at 100 µM (OVCAR-8): 8%; growth at 0.1 µM (RPMI-8226 [4]): 108%; growth at 10 µM (HCC 2998): 9%; growth at 10 µM (UO-31): 14%; growth at 1 µM (HOP-92 [5]): 54%; growth at 1 µM (SK-MEL-2 [6]): 49%; growth at 1 µM (SF-295): 18%; growth at 0.1 µM (SW-620): 99%; TGI (OVCAR-4): > 100 µM; growth at 100 µM (SK-MEL-28): 36%; growth at 1 µM (NCI-H226): 73%; growth at 0.1 µM (SK-MEL-2 [7]): 92%; CC50 (SF-268): > 100 µM; growth at 10 µM (SK-MEL-5): -40%; growth at 100 µM (HOP-92 [8]): 9%
c1ccc(Cn2cnc3ccc(-c4nc(-c5ccc6c(c5)ncn6C5CCCCC5)cn5ccnc45)cc32)cc1 | 11% | 83% | 98% | 92% | 2.3 µM | -19% | 106% | 91% | 62% | 2.53 µM | 5.09 µM | > 100 µM | 2.71 µM | 95% | > 100 µM | 88% | 4.54 µM | -47% | 107% | 71% | growth at 100 µM (OVCAR-8): -2%; growth at 0.1 µM (RPMI-8226 [4]): 113%; growth at 10 µM (HCC 2998): -92%; growth at 10 µM (UO-31): -40%; growth at 1 µM (HOP-92 [5]): 65%; growth at 1 µM (SK-MEL-2 [6]): 90%; growth at 1 µM (SF-295): 74%; growth at 0.1 µM (SW-620): 105%; TGI (OVCAR-4): > 100 µM; growth at 100 µM (SK-MEL-28): 13%; growth at 1 µM (NCI-H226): 95%; growth at 0.1 µM (SK-MEL-2 [7]): 90%; CC50 (SF-268): > 100 µM; growth at 10 µM (SK-MEL-5): -90%; growth at 100 µM (HOP-92 [8]): -80%
